Data reported in the EternaBench riboswitch data.

Tested on: MS2 coat protein
Assay: apparent Kd, MS2 coat protein; higher = weaker binding; RNA-MaP array
In short: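 Apparent Kd is the median of per-cluster binding-curve fits for designed RNAs transcribed from sequenced DNA templates on an Illumina sequencing chip. The RNAs were incubated at room temperature with fluorescently labeled MS2 coat protein at 1.5 nM to 3 μM, with or without input ligand, and designs measured on fewer than 10 clusters were excluded.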

[1] = designed as: OFF switch for flavin mononucleotide, no ligand
[2] = ligand present: flavin mononucleotide, designed as: OFF switch for flavin mononucleotide
[3] = designed as: ON switch for flavin mononucleotide, no ligand
[4] = ligand present: flavin mononucleotide, designed as: ON switch for flavin mononucleotide
[5] = designed as: ON switch for tryptophan, no ligand
[6] = ligand present: tryptophan, designed as: ON switch for tryptophan

Row | Sequence | apparent Kd [1] [nM] | apparent Kd [2] [nM] | apparent Kd [3] [nM] | apparent Kd [4] [nM] | other results
1 | UGGAAGUAAGGAUAUCCGCGCGCGGGUUUUGCGCACGCACUGGAGAAGGUACAUGAGGAUCACCCAUGUUCGUC | 9.85 | 9.59 |  |  | 
2 | CUAACACAUGAGGAUCACCCAUGUUAGGAUAUCAGCUGCAGCGCUCGACUGCAAUUUAUGAGAAGGAACUGUGG | 17.5 | 24.2 |  |  | 
3 | UGGAUUCGACAAGGAUAUGGUAGUCAUAGCACAUGAGGAUCACCCAUGUUAAAGCAAAACAAAGUCCAGAAGGUGUAAGUACGG |  |  | 11.7 | 9.43 | 
4 | UAGGGUCUGUCGCGACAUGAGGAUCACCCAUGUGCUUAGUCAAGAAGGGCGGACAUGCAAAACCCGCAGGAUAUUGUAUGCACU | 254 | 59.5 |  |  | 
5 | AUGCCUCCACUAGGAUAUUACAUCUACAUUUCCACUUUCAAACAGACAUGAGGAUCACCCAUGUGUAAGAAGGAGUGCCUAGAG |  | 8.45 |  |  | 
6 | AAUUGGUGACUAGGAUAUUAGGGAUGGCCGUACUAAGAAGGAGUCGUGCUAACAUGAGGAUCACCCAUGUAUUGGAAGCCUUAA | 15.5 | 13.4 |  |  | 
7 | AUGGUCUCUUAAGGAUAUAGCUAUACAGAGCGCACGUAGGUUAAAUACAUGAGGAUCACCCAUGUCUAGAAGGUAAGUACCGGA |  |  | 11.6 | 11.1 | 
8 | UAGGAUAACACAGGAUAUACCCUUGUCGUCGGUUCUAAAUUACAUGAGGAUCACCCAUGUCUAAGGUAGAAGGGUGUUUGCGGU | 31.6 | 29.6 |  |  | 
9 | CUAGGUCAAGGAUAUACAUGAGGAUCACCCAUGUAAGAACCUAGUAGGGUCGUCCGAGGUAGAAGGUGAGCAUU | 24.9 | 19.6 |  |  | 
10 | CAAUGAACAUGAGGAUCACCCAUGUAGUAAUGCGAGAAAACGAAGGAUAUAGCGAUACUACAUAGCAAGAAGGUCGCAAACAUA |  |  | 40.4 | 30.7 | 
11 | ACAUGAGGAUCACCCAUGUACAUUUAUACUGGGAGACUAUCGUAGGAUAUAUGAACAAGCAUUCUAUAGAAGGACGAAAAGAUC | 59.4 | 40.4 |  |  | 
12 | GGUUGACAUGAGGAUCACCCAUGUGAGGAUAUAACAAGUGGGAGCUCUCCAUGAAAAGUUAGAAGGCACUUGGU | 61.8 | 52.9 |  |  | 
13 | GUACACAUGAGGAUCACCCAUGUACUGGUACGAGGACCGGUACGGCCGCCACUCGCCGAGAUUCAUAACACAUCAGAAAGCUCAC |  |  |  |  | apparent Kd [5]: 17.6 nM; apparent Kd [6]: 15.6 nM
14 | CACCUCCAAGGAUAUACAUGAGGAUCACCCAUGUGGAUAACCUGGGCGCGCCGAGCAAGUAGAAGGUGGAUUGG | 10.9 | 14.7 |  |  | 
15 | GACCGGACAUCCUAGGAUAUUUAUACUGAUACAUGAGGAUCACCCAUGUUUGGAAACAUCGUACGAAAGAAGGAGGAGACCUCUGA |  |  | 11.7 | 10.8 | 
16 | GGCUCCGUAGGAUAUCGUAUUAGCGACAUGAGGAUCACCCAUGUUCAUUUGUCCUCAAUACGAGAAGGACGAACUC | 16.1 | 18.3 |  |  | 
17 | UAUCUACUAUGAGGAUAUCGACAAUGGAUGAACAUGAGGAUCACCCAUGUAACUCAUGGUCCCUUCGAGAAGGCAUGCUAUAAC | 55 | 59.5 |  |  | 
18 | AAACAAAUGCAAGGAUAUCAUAAUACAAACAGGAGAGAAGGUGCAGAGCACAUGAGGAUCACCCAUGUCCUAGGAUAUUCCUAA |  |  | 121 | 80.4 | 
19 | GGUUAACAUGAGGAUCACCCAUGUAAGGAUAUCGGGCUGUCCAGGCGAUAGUACACGUCGAGAAGGUACGCGGU | 10.8 | 12.2 |  |  | 
20 | CGAAAACAUGAGGAUCACCCAUGUUAGGAUAUGAGGAUGGUAUAGUAUACGGUGUAGAUCAGAAGGAACGGUGG | 11.4 | 11.6 |  |  | 
21 | ACGCACAUGAGGAUCACCCAUGUGAACCUACGAGGACCGGUACGGCCGCCACUCGCUGUUCCUACCGGCUUAAUUGUCACUGGGU |  |  |  |  | apparent Kd [5]: 36.5 nM; apparent Kd [6]: 35 nM
22 | GCAUGGACAUGAGGAUCACCCAUGUGUCGCCCUGGACCCGUUAGAAGGCCGUUCCAGAGAACAACGGAGGAUAUAAUUACAGCC |  |  | 35.7 | 27 | 
23 | CUAAAACAUGAGGAUCACCCAUGUCAUUUAACUCAAGGAUAUAGAUCUGAGAGCUCAGCGCUAGAAGGUGAUUUUG |  |  | 55.1 | 40.3 | 
